SENP7 inh = blocks the human protease SENP7; actives 1.5% (n = 330,000); AID 434973; inhibition, % at 5 µM; recombinant SENP7, Z-RLRGG-aminoluciferin luminescence, 40 min;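 active = inhibition above about 50% at the single test dose, limit read from the data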;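 also: plate controls were DMSO with enzyme for no effect and no enzyme buffer wells for full effect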
SENP6 block = blocks the human protease SENP6; Q9GZR1; Recombinant SENP6 catalytic domain, aminoluciferin luminescence; inhibition, % at 10 µM; actives 1.8% (n = 330,000); AID 2599;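 active = inhibition above about 50% at the single tested dose, limit read from the data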;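 also: plate controls were DMSO wells with enzyme for no effect and DMSO wells lacking enzyme for full effect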
Target sequence (Q9GZR1 628-1112 limits assumed): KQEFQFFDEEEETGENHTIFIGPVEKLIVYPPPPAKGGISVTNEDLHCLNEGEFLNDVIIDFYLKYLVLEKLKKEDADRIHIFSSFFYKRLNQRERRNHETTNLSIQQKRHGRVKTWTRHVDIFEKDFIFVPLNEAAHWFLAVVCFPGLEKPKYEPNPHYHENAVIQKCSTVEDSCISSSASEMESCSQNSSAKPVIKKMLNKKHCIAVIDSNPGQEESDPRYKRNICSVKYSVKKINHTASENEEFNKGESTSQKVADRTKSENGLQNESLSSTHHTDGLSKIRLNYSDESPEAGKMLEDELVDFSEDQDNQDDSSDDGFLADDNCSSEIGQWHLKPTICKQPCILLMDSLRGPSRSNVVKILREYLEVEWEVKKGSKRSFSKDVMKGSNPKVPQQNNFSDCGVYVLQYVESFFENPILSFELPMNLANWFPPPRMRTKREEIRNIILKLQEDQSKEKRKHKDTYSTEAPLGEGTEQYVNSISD
SENP8 block-1 = inhibitors of human SENP8 protease | actives 0.64% (n = 360,000) | inhibition, % at 20 µM | Q96LD8 | AID 602440 | recombinant SENP8, Nedd8 substrate fluorescence; in the data active = inhibition mostly above about 40%, no sharp cut-off; inactive = mostly below about 27%
SENP8 block-2 = SENP8 protease inhibition | Q96LD8 | purified SENP8, Z-RLRGG-aminoluciferin cleavage, luminescence | inhibition, % at 10 µM | actives 1.2% (n = 330,000) | AID 2540; in the data active = inhibition above about 50%
HSP90 refold inh = HSP90 refolding inhibition in rabbit reticulocyte lysate. AID 1789. actives 0.91% (n = 290,000). inhibition, % at 5.6 µM. luciferase refolding luminescence, 3 h;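 active = inhibition above the screen-wide mean plus 3 SD, computed separately per campaign, cut at about 16% in these data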;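 also: 0% = DMSO wells and 100% = 60 µM geldanamycin wells; inhibitors lower the luminescence because luciferase stays unfolded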
SENP1 inh = blocks the human SENP1 SUMO protease catalytic domain | Q9P0U3 | recombinant SENP1 catalytic domain, CyPet-SUMO1-YPet FRET cleavage | inhibition, % at 10 µM | actives 0.21% (n = 360,000) | AID 624204;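 active = inhibition at least 30% at 10 µM, raw YFP signal under a set limit, fluorescence ratio 0.5 to 1.5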;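 also: 0% = enzyme with DMSO and 100% = no enzyme wells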
Target sequence (Q9P0U3 419-644 limits assumed): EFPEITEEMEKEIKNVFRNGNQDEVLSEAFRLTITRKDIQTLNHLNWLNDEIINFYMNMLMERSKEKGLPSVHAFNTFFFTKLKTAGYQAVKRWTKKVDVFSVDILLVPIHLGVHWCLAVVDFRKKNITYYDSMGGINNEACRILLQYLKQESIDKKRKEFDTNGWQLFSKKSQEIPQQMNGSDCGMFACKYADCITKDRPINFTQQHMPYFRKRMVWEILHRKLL
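Test system: human SENP1 catalytic domain; medium: Tris pH 8 buffer plus EDTA, NaCl, BME, BSA, NP40, catalase; incubation: 50 min reaction at room temperature; technique: FRET, CFP and YFP emission; controls: no-enzyme low control and enzyme-plus-DMSO high control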
HSP90 inh confirm = HSP90 inhibition, confirmation assay; shares compounds with HSP90 refold inh; rabbit reticulocyte lysate, luciferase refolding luminescence, 3 h; inhibition, % at 5.9 µM; actives 64% (n = 2,300); AID 1846; in the data active = inhibition above about 18%;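 also: 0% = vehicle wells and 100% = reference inhibitor wells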
luciferase ctr = firefly luciferase inhibition, HSP90 counter-screen; shares compounds with HSP90 refold inh; actives 48% (n = 2,300); inhibition, % at 5.9 µM; AID 1847; purified native firefly luciferase, luminescence;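 active = inhibition above the mean inhibition of all tested sample wells plus 3 SD, cut at about 10% in these data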;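 also: 0% = DMSO with luciferase and 100% = wells lacking luciferase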
Numbers without * were called inactive. Sampled rows, rich in hits. Any-hit rate of the full collection: about 2.9%.

Results for CS(=O)(=O)N1CCC(Oc2cccc(C(=O)NCCCC3CCCC3)c2)CC1 ?
SENP7 inh: 5.6; SENP6 block: 10.0; SENP8 block-1: 8.7; SENP8 block-2: -2.4; HSP90 refold inh: 29.4*; SENP1 inh: 0.0; HSP90 inh confirm: -6.8; luciferase ctr: -11.1

Results for COc1ccc(-c2cn3c(C)c(C(=O)N4CCCc5ccccc54)sc3n2)cc1 ?
SENP7 inh: -4.6; SENP6 block: -3.8; SENP8 block-1: 24.5; SENP8 block-2: 1.6; HSP90 refold inh: 6.5; SENP1 inh: -0.2

How did COc1ccc(C(=O)Oc2ccc(/C=N/Nc3ccc(Cl)c(C(=O)O)c3)cc2OC)cc1 do in these assays?
SENP7 inh: 0.9; SENP6 block: 3.8; SENP8 block-1: -69.1; SENP8 block-2: -3.0; HSP90 refold inh: 46.3*; SENP1 inh: 1.2; HSP90 inh confirm: 65.6*; luciferase ctr: -2.3

Results for O=C(Nc1cccc(Cl)c1)c1cccc(Oc2ccc([N+](=O)[O-])cc2Cl)c1 ?
SENP7 inh: -13.1; SENP6 block: -12.7; SENP8 block-1: -2.9; SENP8 block-2: -13.1; HSP90 refold inh: 1.4; SENP1 inh: 3.1

How did CCC(=O)NC1=C(Cl)C(=O)C(NC(=O)CC)=C(Cl)C1=O do in these assays?
SENP7 inh: -5.4; SENP6 block: 22.9; SENP8 block-1: 50.4*; SENP8 block-2: -12.5; HSP90 refold inh: 29.9*; SENP1 inh: 0.9; HSP90 inh confirm: 12.1; luciferase ctr: 74.6*

What do the screens show for `Cc1ccccc1Nc1nc(NCc2ccco2)c2ccccc2n1`?
SENP7 inh: 14.3; SENP6 block: -4.7; SENP8 block-1: -411.6; SENP8 block-2: 14.7; HSP90 refold inh: 7.4; SENP1 inh: -31.3

How did Clc1ccc(-n2ncc3c(N4CCCC4)ncnc32)cc1 do in these assays?
SENP7 inh: 1.6; SENP6 block: 46.7; SENP8 block-1: 9.4; SENP8 block-2: 7.7; HSP90 refold inh: 30.8*; SENP1 inh: -16.2; HSP90 inh confirm: 61.8*; luciferase ctr: 58.5*

Results for CCC(=O)N1CCCC(C)(C(=O)Nc2nccc3cccnc23)C1 (stereo not given) ?
SENP8 block-1: 13.9; SENP1 inh: 0.2

How did c1ccc(NNC2=NCCS2)cc1 do in these assays?
SENP7 inh: -0.4; SENP6 block: 11.1; SENP8 block-1: 21.2; SENP8 block-2: -1.6; HSP90 refold inh: 19.3*; SENP1 inh: -0.2; HSP90 inh confirm: 14.1; luciferase ctr: -14.8

Results for CCN(CC)CCOC(=O)c1ccc(NC(=O)CCCN2C(=O)S/C(=C/c3ccc(OC)cc3)C2=S)cc1 ?
SENP7 inh: 1.4; SENP6 block: 8.9; SENP8 block-1: 21.1; SENP8 block-2: -9.2; HSP90 refold inh: 33.5*; SENP1 inh: -16.4; HSP90 inh confirm: 30.0*; luciferase ctr: -25.9

What do the screens show for `CN(CC(=O)Nc1ccc(F)c(F)c1F)C(=O)c1nn(Cc2ccccc2)c(=O)c2ccccc12`?
SENP7 inh: -0.2; SENP6 block: 2.5; SENP8 block-1: 7.9; SENP8 block-2: -0.2; SENP1 inh: 0.2

How did CC(C)(C)n1nnnc1C(c1ccccc1F)N1CCN(C2CCCC2)CC1 (stereo not given) do in these assays?
SENP8 block-1: 15.6; HSP90 refold inh: 22.5*; SENP1 inh: 1.1; HSP90 inh confirm: -1.3; luciferase ctr: -2.5

What do the screens show for `CC(C)C(=O)Nc1ccc(NC(=O)c2ccccn2)cn1`?
SENP7 inh: 34.9; SENP6 block: 42.6; SENP8 block-1: 16.5; SENP8 block-2: 2.7; HSP90 refold inh: 37.4*; SENP1 inh: 1.1; HSP90 inh confirm: 37.4*; luciferase ctr: 26.6*

Results for COc1ccc(C(=O)Nn2c(SCc3ccc([N+](=O)[O-])cc3)nc3ccccc3c2=O)cc1 ?
SENP7 inh: 2.8; SENP6 block: -4.6; SENP8 block-1: 19.3; SENP8 block-2: 0.8; HSP90 refold inh: 55.2*; SENP1 inh: 2.9; HSP90 inh confirm: 45.1*; luciferase ctr: 33.4*

How did CC(=O)c1ccc2c(c1)C1C=CCC1C(C(=O)O)N2 (stereo not given) do in these assays?
SENP7 inh: 3.1; SENP6 block: 7.9; SENP8 block-1: 13.4; SENP8 block-2: 10.7; HSP90 refold inh: 2.3; SENP1 inh: 15.6

Results for CCN(CC)S(=O)(=O)c1cc(NC(=O)CCNC(=O)c2ccco2)ccc1C ?
SENP7 inh: -8.2; SENP6 block: -15.1; SENP8 block-1: 23.5; SENP8 block-2: 7.0; HSP90 refold inh: -3.4; SENP1 inh: 0.9

Results for CC(C)Cc1nnc(NC(=O)CCc2c[nH]c3ccccc23)s1 ?
SENP7 inh: 8.9; SENP6 block: -1.5; SENP8 block-1: 4.1; SENP8 block-2: 4.8; HSP90 refold inh: 3.0; SENP1 inh: 0.3

Results for Cc1ccc(C(=O)Nc2nccs2)cc1 ?
SENP7 inh: 41.2; SENP6 block: -7.8; SENP8 block-1: -257.6; SENP8 block-2: 20.0; HSP90 refold inh: 6.4; SENP1 inh: -1.9

What do the screens show for `CC(C)(C)C(=O)N1CCc2cc(-c3csc(N)n3)ccc21`?
SENP7 inh: 12.0; SENP6 block: 34.7; SENP8 block-1: -18.1; SENP8 block-2: 4.7; HSP90 refold inh: 56.6*; SENP1 inh: -2.2; HSP90 inh confirm: 75.5*; luciferase ctr: 69.9*

What do the screens show for `COc1ccc2nc(/C=N/NC(=O)[C@@H]3CCCN3C(=O)OC(C)(C)C)ccc2c1`?
SENP7 inh: -7.2; SENP6 block: -3.5; SENP8 block-1: -434.3; SENP8 block-2: -1.2; HSP90 refold inh: 40.6*; SENP1 inh: 1.6; HSP90 inh confirm: 25.7*; luciferase ctr: -1.3

How did COc1ccc2[nH]c(O)c(N=NC(=O)Cc3cccs3)c2c1 do in these assays?
SENP7 inh: -11.3; SENP6 block: -11.7; SENP8 block-1: 33.9; SENP8 block-2: -5.8; HSP90 refold inh: 22.6*; SENP1 inh: 3.4; HSP90 inh confirm: -9.2; luciferase ctr: -16.5

How did COc1ccc(CC(=O)Oc2ccc(Cl)cc2Br)cc1S(=O)(=O)N1CCOCC1 do in these assays?
SENP7 inh: 8.4; SENP6 block: -14.5; SENP8 block-1: -1.1; SENP8 block-2: -6.1; SENP1 inh: -2.6

How did O=C(CNC(=O)c1ccccc1Cl)N/N=C/c1ccc2c(c1)OCO2 do in these assays?
SENP7 inh: -12.4; SENP6 block: -11.9; SENP8 block-1: 3.5; SENP8 block-2: -5.9; HSP90 refold inh: -3.4; SENP1 inh: -0.2

What do the screens show for `CC1CCCN(C(=O)COC(=O)C2CCN(S(=O)(=O)c3ccc4c(c3)OCCO4)CC2)C1` (stereo not given)?
SENP7 inh: -12.3; SENP6 block: -8.7; SENP8 block-1: 16.0; SENP8 block-2: -15.0; SENP1 inh: 1.4

Results for O=[N+]([O-])c1ccccc1N=Nc1c(O)[nH]c2ccc(F)cc12 ?
SENP8 block-1: 27.8; SENP1 inh: 1.8

How did COc1cc2cnc(-c3cccnc3)cc2cc1OC do in these assays?
SENP7 inh: 3.5; SENP6 block: -6.7; SENP8 block-1: -8.3; SENP8 block-2: -1.2; SENP1 inh: 1.2

How did O=C(NCC1CCCO1)c1ccc2c3n(nc2c1)-c1ccccc1CO3 (stereo not given) do in these assays?
SENP7 inh: -3.5; SENP6 block: 14.8; SENP8 block-1: -184.3; SENP8 block-2: 10.7; SENP1 inh: -2.9
